Results of several laboratories.
Each line is one published result; the experiments were not run side by side.
Target: Calcium/calmodulin-dependent protein kinase kinase 2 (CAMKK2, Homo sapiens, UniProt Q96RR4)

Structure (SMILES)	assay	setting	quantity	result
C=CC(=O)N1CCC([C@@H]2CCNc3c(C(N)=O)c(-c4ccc(Oc5ccccc5)cc4)nn32)CC1	enzyme activity, inhibitor	1 µM	inhibition	12%
Cc1ccc(NC(=O)c2ccnc(C(F)(F)F)c2)cc1-c1cc(OCCO)nc(N2CCOCC2)c1	binding	1 µM	remaining binding	98%
C#Cc1cc(-c2cc(Nc3nc(N[C@@H](C)c4ccc(F)cn4)ncc3Cl)n[nH]2)ccc1C=O	enzyme activity, inhibitor	0.2 µM	inhibition	57.9%
Cc1cc(O)c(-c2ccc([C@@H](C)CN(C)C)cc2)c2c1[nH]c(=O)c1sccc12	enzyme activity, inhibitor	0.1 µM	inhibition	6.79%
COc1ccc2[nH]c3c4[nH]c5ccc(OC)cc5c4c4c(c3c2c1)C(=O)NC4=O	binding	1 µM	remaining binding	74%
CCCCC(=O)Nc1ccc(-c2ccc3ncn(CCC)c(=O)c3c2)cn1	binding, competition with immobilised ligand	0.5 µM	remaining binding	100%
C1=C/COCc2cc(ccc2OCCN2CCCC2)Nc2nccc(n2)-c2cccc(c2)COC/1	binding	0.1 µM	remaining binding	68%
C=CC(=O)N1CCC[C@@H](n2nc(-c3ccc(Oc4ccccc4)cc3)c3c(N)ncnc32)C1	enzyme activity, inhibitor	1 µM	inhibition	4%
